# Screens deposited in PubChem by Johns Hopkins Ion Channel Center.
# Most compounds without a hit are left out; they make up all but 3.5% or so of the library.
# MrgX1 PAM = human MrgX1 positive allosteric modulation, primary screen | Q96LB2 | MrgX1-HEK293, Fluo-4 calcium flux, FDSS; hits give high values | B-score at 10 µM | 310,000 tested, 0.63% active;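 active = plate-corrected calcium response at least 3 library SD above typical, normal starting fluorescence, not activating the receptor alone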;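 also: compound read alongside a low EC10 to EC30 dose of BAM8-22 agonist; peak minus trough fluorescence over baseline measured at the second addition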
# Target sequence (Q96LB2 whole entry, looked up): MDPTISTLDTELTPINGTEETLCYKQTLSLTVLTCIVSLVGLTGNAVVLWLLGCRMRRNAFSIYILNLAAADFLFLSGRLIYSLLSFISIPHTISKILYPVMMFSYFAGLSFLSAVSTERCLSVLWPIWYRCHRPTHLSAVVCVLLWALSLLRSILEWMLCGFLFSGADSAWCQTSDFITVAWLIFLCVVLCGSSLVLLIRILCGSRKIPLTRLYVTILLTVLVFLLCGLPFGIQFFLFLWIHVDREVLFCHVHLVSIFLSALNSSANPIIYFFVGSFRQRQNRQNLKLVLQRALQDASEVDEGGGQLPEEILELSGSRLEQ
# RGS4 block = inhibitors of human RGS4. P49798. HEK293 M3R/RGS4 inducible, Fluo-4 calcium flux; hits give high values; triggered by carbachol at its EC20. B-score at 10 µM. 310,000 tested, 0.45% active. AID 463165;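 active = B-score, a plate-corrected calcium signal, over three deviations above library mean, with baseline fluorescence within five deviations of library mean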;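 also: RGS4 expression induced by doxycycline in cells with stable M3 receptor; B-score is computed from the integrated fluorescence ratio over baseline after carbachol; higher B-score means a larger calcium signal and so more RGS4 inhibition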
# MrgX1 antag = human MrgX1 receptor antagonism, primary screen. Q96LB2. MRGX1-HEK293 calcium flux, Fluo-4, BAM8-22 antagonism; hits give low values. B-score at 10 µM. 310,000 tested, 1.3% active. AID 588676;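 active = calcium-response B-score plate-corrected more than 3 library SD below zero, starting fluorescence within 5 deviations, no agonist response on first addition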;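 also: peak minus trough fluorescence over baseline after final BAM8-22 challenge near maximal dose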
# MrgX1 agonist = activates human MrgX1 receptor signaling; Q96LB2; MrgX1-HEK293 cells, Fluo-4 calcium fluorescence, agonist mode; hits give high values; B-score at 10 µM; 310,000 tested, 0.44% active;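 active = calcium response B-score plate-corrected fluorescence ratio at least 3 library SD, with starting fluorescence B-score inside 5 SD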
#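 times = overnight plating, then 30 min 37 °C plus 30 min room-temperature dye loading | assay system = stable human MrgX1 HEK293 cell line | input = fifteen thousand cells per well | signal = kinetic calcium dye fluorescence, Fluo-4 NW | dosing = compound delivered in addition one of three | read-out = B-scored fluorescence response ratio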
# RGS4 act = RGS4 potentiation or activation; AID 463111; B-score at 10 µM; 310,000 tested, 0.92% active; HEK293 M3R/inducible RGS4, carbachol calcium flux Fluo4; hits give low values;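 active = B-score of the integrated calcium signal more than 4 SD below the library mean, with starting fluorescence not abnormally high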;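 also: negative B-score means reduced calcium response which marks RGS4 activation or potentiation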
#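 System – HEK293 FlpIn-TREx cells, stable M3R, doxycycline-inducible RGS4 · Reagent – ECmax carbachol challenge · Times – compound preincubation 20 min at room temperature before agonist · Technique – Fluo4 fluorescence kinetic imaging of calcium · Measure – B score of integrated Fluo4 ratio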
# The depositor's hits bear a star; i = inactive; . = no result given.
SMILES,MrgX1 PAM,RGS4 block,MrgX1 antag,MrgX1 agonist,RGS4 act
Cc1nc(N2CCN(c3ccccc3)CC2)[nH]c(=O)c1C,i,i,i,i,i
CC(=O)NCc1ccc(S(=O)(=O)NC(C)CCc2ccccc2)cc1 (stereo not given),i,i,i,i,i
Cc1ccccc1OCC(=O)N=Nc1c(O)n(C)c2ccccc12,i,i,i,i,i
COc1ccccc1/C=N\NC(=O)c1ccc(COc2ccc(C)c(C)c2)o1,i,i,i,i,i
CCN(CC)c1ccc(/C=C/c2ccc3ccc(OC)cc3[n+]2CC)cc1,i,i,-9.3*,i,-8.5*
Cc1ccc(-c2cc(C(=O)Nc3ccccn3)c3ccccc3n2)o1,i,i,-5.1*,i,i
COC(=O)CC1=C(C(=O)OC)C(c2ccncc2)C(C#N)=C(N)O1 (stereo not given),i,i,i,i,i
CCc1nnc(NC(=O)c2cccc(C(=O)Nc3nnc(CC)s3)n2)s1,27*,i,i,i,i
C/C(=N\NC(=O)CSc1nnc(C)s1)c1ccc(Cl)cc1,i,i,i,i,i
Cc1nc(-c2nc(-c3c(C(=O)NN)noc3C)cs2)cs1,i,i,-5.9*,i,i
COc1cccc(C2=NOC(C(=O)NCCCn3ccnc3)C2)c1 (stereo not given),i,i,-6.5*,i,i
CCCCn1c(N)c(N(CCC(C)C)C(=O)c2ccc3c(c2)OCO3)c(=O)[nH]c1=O,i,i,-5.7*,i,i
O=[N+]([O-])c1ccc(Oc2cccc(Br)c2)c2ccncc12,7.9*,i,i,i,i
CC(C)[N+](C)(C)CC#CC(O)(c1ccccc1)c1ccccc1,i,i,i,i,-7.8*
Fc1ccc(C2CCNCC2COc2ccc3c(c2)OCO3)cc1 (stereo not given),i,i,i,i,-8.8*
Cc1ccc(S(=O)(=O)NCC(=O)N/N=C/c2ccccc2O)cc1,i,i,-5.4*,i,i
Cc1ccc(NC(=O)C(=O)Nc2ccc(C)cn2)nc1,i,i,i,i,i
COc1ccc(Cl)cc1NC(=O)C1CCCN(c2ncnc3c2nc2n3CCCCC2)C1 (stereo not given),i,i,i,i,i
COc1ccc(CNn2cnnc2)c(O)c1,i,i,i,i,i
CCn1c(Cc2cccs2)nnc1SCC(=O)Nc1ccc(OC)c(OC)c1,i,i,-4.7*,i,i
Cn1cc(Cl)c(C(=O)NC2CCCCCC2)n1,i,i,i,i,i
Cn1c(C(=O)N(Cc2ccccc2)Cc2cccs2)cc2sccc21,i,i,i,i,-7.8*
COc1ccccc1N1CCN(C(=O)c2cc3c(C)nc4ccccc4c3o2)CC1,i,i,i,i,-7.4*
COc1cccc(/C=C/c2ccc3cccc(O)c3n2)c1OC,i,i,i,i,-7.4*
CCCCn1c(N)c(N(CC)C(=O)c2ccccc2F)c(=O)[nH]c1=O,i,i,i,i,i
SMILES,MrgX1 PAM,RGS4 block,MrgX1 antag,MrgX1 agonist,RGS4 act
O=C(Nc1cccc(F)c1)c1ccc(S(=O)(=O)N2CCCCC2)cc1,i,i,i,i,i
O=C(/C=C/c1ccc(OC2CSC2)cc1)c1ccccc1,i,i,i,i,-7.5*
O=C(N/N=C/c1ccc(O)c(O)c1)NC12CC3CC(CC(C3)C1)C2,i,5.1*,i,i,i
O=C(N/N=C/c1ccc(Cl)c([N+](=O)[O-])c1)c1cnccn1,i,i,-4.7*,i,i
COC(=O)c1ccc(NC(=S)Nc2ccc(O)cc2)cc1,i,i,i,i,i
COc1ccc(S(=O)(=O)N2CCOC2CNC(=O)C(=O)NCCN2CCOCC2)cc1OC (stereo not given),i,i,i,i,i
O=C(Nc1ccc(Oc2ccc(NC(=O)Nc3ccccc3Cl)cc2)cc1)Nc1ccccc1Cl,i,i,i,i,i
CCn1c(=O)c(C(=O)NNC(=O)c2ccccc2F)c(O)c2ccccc21,i,i,i,114*,-8.7*
